The values that follow come from ChEMBL document CHEMBL1137816, “New polyhydroxylated pyrrolidine, piperidine, and pyrrolizidine alkaloids from Scilla sibirica” (J Nat Prod, 2002).

One assay concerns Penicillium decumbens. The assay is described as follows: Inhibition of Penicillium decumbens alpha-L-rhamnosidase assessed as p-nitrophenol release at 1000 uM by spectrophotometry. The method, boiled down:
(§1)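 p-Nitrophenyl glycoside substrates: Penicillium decumbens α-L-rhamnosidase at pH 4.5, bovine epididymis α-L-fucosidase at pH 5.5, bovine liver β-galactosidase at pH 6.8. β-Mannosidase came from rat epididymal fluid purified from epididymis, with p-nitrophenyl-β-D-mannoside at pH 5.2. Enzyme, substrate and inhibitor were incubated 30 min at 37 °C. The reaction was stopped with 400 mM Na2CO3, and p-nitrophenol was read at 400 nm.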

Assay [1] concerns the target Lysosomal alpha-glucosidase (Rattus norvegicus) (UniProt Q6P7A9). The assay is described as follows: Inhibition of rat liver lysosome alpha-glucosidase assessed as D-glucose release at 1000 uM after 30 mins by Glucose B-test.
For assay [2], the target named is T1, Tissue alpha-L-fucosidase (Bos taurus) (UniProt Q2KIM0).
T1 sequence (whole entry): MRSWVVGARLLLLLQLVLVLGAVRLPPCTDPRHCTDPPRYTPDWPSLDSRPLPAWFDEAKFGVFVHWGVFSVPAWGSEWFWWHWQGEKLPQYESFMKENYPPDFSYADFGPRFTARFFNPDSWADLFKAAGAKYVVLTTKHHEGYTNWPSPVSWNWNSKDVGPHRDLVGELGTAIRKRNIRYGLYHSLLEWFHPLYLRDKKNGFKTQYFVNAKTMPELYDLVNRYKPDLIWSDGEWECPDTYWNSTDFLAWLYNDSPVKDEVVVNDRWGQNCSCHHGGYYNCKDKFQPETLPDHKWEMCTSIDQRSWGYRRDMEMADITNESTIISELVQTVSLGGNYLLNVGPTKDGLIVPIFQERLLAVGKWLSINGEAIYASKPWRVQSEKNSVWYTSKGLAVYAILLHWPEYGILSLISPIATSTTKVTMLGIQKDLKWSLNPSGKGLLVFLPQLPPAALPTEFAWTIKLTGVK
The assay is described as follows: Inhibition of bovine epididymis alpha-L-fucosidase assessed as p-nitrophenol release at 1000 uM after 30 mins by spectrophotometry. The method, boiled down: as §1

The next assay deals with Oryza sativa. The assay is described as follows: Inhibition of rice alpha-glucosidase assessed as D-glucose release at 1000 uM after 10 mins by Glucose B-test. The method, boiled down:
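Rice α-glucosidase was assayed with maltose as substrate at the enzyme's optimum pH. Incubation with inhibitor was 10 min at 37 °C. Released D-glucose was determined colorimetrically by Glucose B-test.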

The target in assay [3] is T2, Beta-galactosidase (Bos taurus) (UniProt Q58D55).
T2 sequence (whole entry): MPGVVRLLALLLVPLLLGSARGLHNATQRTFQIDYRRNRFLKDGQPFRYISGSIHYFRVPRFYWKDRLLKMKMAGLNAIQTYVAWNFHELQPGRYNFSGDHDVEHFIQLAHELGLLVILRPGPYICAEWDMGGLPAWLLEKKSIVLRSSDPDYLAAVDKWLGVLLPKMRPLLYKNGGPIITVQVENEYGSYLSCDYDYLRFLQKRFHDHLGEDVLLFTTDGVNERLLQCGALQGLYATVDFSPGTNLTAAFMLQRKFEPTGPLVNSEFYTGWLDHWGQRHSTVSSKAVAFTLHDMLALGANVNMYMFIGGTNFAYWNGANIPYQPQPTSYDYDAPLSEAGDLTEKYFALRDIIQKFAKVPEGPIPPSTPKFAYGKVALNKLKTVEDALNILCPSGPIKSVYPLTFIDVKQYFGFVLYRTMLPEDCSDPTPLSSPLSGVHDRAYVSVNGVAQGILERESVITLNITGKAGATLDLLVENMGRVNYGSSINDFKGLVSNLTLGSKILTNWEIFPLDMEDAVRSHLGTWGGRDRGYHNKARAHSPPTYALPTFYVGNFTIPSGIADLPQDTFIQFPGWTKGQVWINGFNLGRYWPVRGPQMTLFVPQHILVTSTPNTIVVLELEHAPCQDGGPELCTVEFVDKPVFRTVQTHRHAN
The assay is described as follows: Inhibition of bovine liver beta-galactosidase assessed as p-nitrophenol release at 1000 uM after 30 mins by spectrophotometry. The method, boiled down:
as §1

Assay [4] concerns the target Oligo-1,6-glucosidase IMA1 (Saccharomyces cerevisiae S288c) (UniProt P53051). The experiment in a line: Inhibition of yeast alpha-glucosidase assessed as D-glucose release at 1000 uM after 30 mins by Glucose B-test.
Assay [5] concerns the target Lysosomal alpha-glucosidase (Rattus norvegicus) (UniProt Q6P7A9). The experiment in a line: Inhibition of rat intestinal maltase assessed as D-glucose release at 1000 uM after 30 mins by Glucose B-test. A digest of the protocol: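 Brush border membranes from rat small intestine served as the enzyme source, with maltose substrate at pH 5.8. Incubation with inhibitor was 30 min at 37 °C. Released D-glucose was measured colorimetrically by Glucose B-test.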

Assay [6] can be described thus: Inhibition of rat intestinal amyloglucosidase.
The target in assay [7] is Lysosomal alpha-glucosidase (Rattus norvegicus) (UniProt Q6P7A9). The experiment in a line: Inhibition of rat liver lysosome alpha-glucosidase assessed as p-nitrophenol release at 1000 uM after 30 mins measured spectrometrically at 400 nm.
The target in the next assay is T3, Beta-mannosidase (Rattus norvegicus, UniProt Q4FZV0).
T3 sequence (Q4FZV0 whole entry): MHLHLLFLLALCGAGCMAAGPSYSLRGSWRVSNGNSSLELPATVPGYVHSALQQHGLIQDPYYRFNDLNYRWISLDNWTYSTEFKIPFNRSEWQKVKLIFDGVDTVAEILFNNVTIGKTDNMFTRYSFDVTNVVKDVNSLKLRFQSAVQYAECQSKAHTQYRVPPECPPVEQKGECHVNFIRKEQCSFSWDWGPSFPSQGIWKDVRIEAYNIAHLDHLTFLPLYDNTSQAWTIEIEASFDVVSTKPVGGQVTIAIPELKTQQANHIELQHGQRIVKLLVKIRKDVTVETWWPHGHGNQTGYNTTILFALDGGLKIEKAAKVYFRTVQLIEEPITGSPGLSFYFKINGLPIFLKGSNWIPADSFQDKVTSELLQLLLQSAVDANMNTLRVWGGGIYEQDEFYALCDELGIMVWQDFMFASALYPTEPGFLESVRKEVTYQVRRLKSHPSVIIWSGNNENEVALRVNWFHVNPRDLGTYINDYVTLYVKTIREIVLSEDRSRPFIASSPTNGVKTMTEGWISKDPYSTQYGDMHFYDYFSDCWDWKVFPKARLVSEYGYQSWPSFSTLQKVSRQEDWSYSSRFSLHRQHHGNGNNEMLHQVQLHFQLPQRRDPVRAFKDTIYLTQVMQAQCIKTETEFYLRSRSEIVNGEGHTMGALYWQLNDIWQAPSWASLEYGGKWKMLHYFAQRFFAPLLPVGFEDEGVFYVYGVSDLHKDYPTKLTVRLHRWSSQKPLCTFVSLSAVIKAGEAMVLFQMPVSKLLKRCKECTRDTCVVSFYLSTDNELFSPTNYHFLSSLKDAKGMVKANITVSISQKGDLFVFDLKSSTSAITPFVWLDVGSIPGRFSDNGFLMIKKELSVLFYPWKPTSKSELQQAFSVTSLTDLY
The assay is described as follows: Inhibition of rat epididymis beta-mannosidase assessed as p-nitrophenol release after 30 mins by spectrophotometry. The method, boiled down: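 Source was rat epididymal fluid purified from epididymis. Assayed at pH 5.2 with p-nitrophenyl-β-D-mannoside, incubated with inhibitor 30 min at 37 °C. Stopped with 400 mM Na2CO3; p-nitrophenol read at 400 nm.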

Assay [8] in a line: Inhibition of rice alpha-glucosidase assessed as D-glucose release after 10 mins by Glucose B-test. Also on record: species or system Oryza sativa. The method, boiled down: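 Rice enzyme with maltose as substrate at the enzyme's optimum pH. Incubation with inhibitor ran 10 min at 37 °C. Released D-glucose determined colorimetrically with a glucose test kit.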
In another assay the target is Alpha-glucosidase MAL12 (Saccharomyces cerevisiae S288c, UniProt P53341). The experiment in a line: Inhibition of yeast alpha-glucosidase assessed as p-nitrophenol release after 30 mins measured at 400 nm.
The target of the next assay is T4, Beta-galactosidase (Bos taurus, UniProt Q58D55).
T4 sequence (Q58D55 whole entry): T2 sequence (whole entry)
The assay is described as follows: Inhibition of bovine liver beta-galactosidase assessed as p-nitrophenol release after 30 mins by spectrophotometry. The method, boiled down:
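Bovine liver enzyme at pH 6.8 with the appropriate p-nitrophenyl glycoside. Incubated with inhibitor 30 min at 37 °C, quenched with 400 mM Na2CO3, and released p-nitrophenol read at 400 nm.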

A further assay concerns the target Beta-glucosidase A (Caldicellulosiruptor saccharolyticus, UniProt P10482). The assay is described as follows: Inhibition of Caldocellum saccharolyticum beta-glucosidase assessed as p-nitrophenol release after 30 mins measured spectrometrically at 400 nm.
Assay [9] can be described thus: Inhibition of Penicillium decumbens alpha-L-rhamnosidase assessed as p-nitrophenol release after 30 mins by spectrophotometry. A digest of the protocol: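 Penicillium decumbens enzyme assayed at pH 4.5 with the appropriate p-nitrophenyl glycoside. Substrate, diluted enzyme and inhibitor were incubated 30 min at 37 °C, then stopped with 400 mM Na2CO3. Released p-nitrophenol was read at 400 nm.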

In assay [10] the target is Oligo-1,6-glucosidase IMA1 (Saccharomyces cerevisiae S288c) (UniProt P53051). The experiment in a line: Inhibition of yeast alpha-glucosidase assessed as p-nitrophenol release at 1000 uM after 30 mins measured spectrometrically at 400 nm.
Assay [11] has as its target T5, Beta-mannosidase (Rattus norvegicus) (UniProt Q4FZV0).
T5 sequence (whole entry): T3 sequence (Q4FZV0 whole entry)
The experiment in a line: Inhibition of rat epididymis beta-mannosidase assessed as p-nitrophenol release at 1000 uM after 30 mins by spectrophotometry. The method, boiled down: as §1

Calls of active or inactive are those of the source. No cut-off for these calls is given here.

Lysosomal alpha-glucosidase (Rattus norvegicus), sequence (Q6P7A9 whole entry): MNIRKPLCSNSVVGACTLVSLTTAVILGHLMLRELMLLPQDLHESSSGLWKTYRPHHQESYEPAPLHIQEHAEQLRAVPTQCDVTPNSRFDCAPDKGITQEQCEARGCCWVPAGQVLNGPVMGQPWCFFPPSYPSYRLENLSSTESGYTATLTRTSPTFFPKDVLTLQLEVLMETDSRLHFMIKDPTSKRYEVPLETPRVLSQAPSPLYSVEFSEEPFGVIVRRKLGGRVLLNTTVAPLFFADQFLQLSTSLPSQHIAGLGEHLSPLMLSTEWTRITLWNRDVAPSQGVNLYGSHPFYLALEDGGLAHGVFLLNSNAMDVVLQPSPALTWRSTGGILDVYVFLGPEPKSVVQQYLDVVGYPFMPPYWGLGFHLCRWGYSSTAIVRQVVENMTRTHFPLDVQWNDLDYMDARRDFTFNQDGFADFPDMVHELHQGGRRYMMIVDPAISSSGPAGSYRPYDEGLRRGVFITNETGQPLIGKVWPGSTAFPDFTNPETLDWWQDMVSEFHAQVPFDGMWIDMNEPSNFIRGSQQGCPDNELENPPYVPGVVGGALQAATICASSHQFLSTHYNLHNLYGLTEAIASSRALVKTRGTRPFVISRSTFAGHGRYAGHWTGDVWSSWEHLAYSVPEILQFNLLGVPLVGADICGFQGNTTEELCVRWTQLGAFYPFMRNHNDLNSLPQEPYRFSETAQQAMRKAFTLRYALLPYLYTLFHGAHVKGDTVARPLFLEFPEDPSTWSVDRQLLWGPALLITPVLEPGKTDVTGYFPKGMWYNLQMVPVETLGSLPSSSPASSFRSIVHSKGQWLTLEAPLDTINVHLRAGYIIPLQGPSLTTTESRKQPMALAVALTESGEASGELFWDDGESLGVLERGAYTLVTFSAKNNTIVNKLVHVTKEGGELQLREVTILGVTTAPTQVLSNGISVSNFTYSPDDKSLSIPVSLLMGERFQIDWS
Oligo-1,6-glucosidase IMA1 (Saccharomyces cerevisiae S288c), sequence (P53051 whole entry): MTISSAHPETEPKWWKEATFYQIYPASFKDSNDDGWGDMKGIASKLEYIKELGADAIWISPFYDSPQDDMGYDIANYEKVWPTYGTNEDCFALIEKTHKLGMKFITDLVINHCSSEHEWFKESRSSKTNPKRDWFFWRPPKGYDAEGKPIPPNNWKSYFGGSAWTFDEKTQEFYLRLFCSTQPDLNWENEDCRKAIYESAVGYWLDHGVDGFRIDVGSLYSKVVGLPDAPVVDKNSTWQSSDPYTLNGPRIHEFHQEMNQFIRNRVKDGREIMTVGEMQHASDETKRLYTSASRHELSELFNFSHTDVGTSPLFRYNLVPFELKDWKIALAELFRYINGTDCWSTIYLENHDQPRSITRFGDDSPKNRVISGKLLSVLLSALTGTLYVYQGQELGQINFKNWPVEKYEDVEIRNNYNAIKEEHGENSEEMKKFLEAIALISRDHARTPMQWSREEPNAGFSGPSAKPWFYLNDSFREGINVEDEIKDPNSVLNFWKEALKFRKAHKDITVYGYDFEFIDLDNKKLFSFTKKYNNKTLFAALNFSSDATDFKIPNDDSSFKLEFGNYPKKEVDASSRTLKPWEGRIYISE
Alpha-glucosidase MAL12, sequence (P53341 whole entry): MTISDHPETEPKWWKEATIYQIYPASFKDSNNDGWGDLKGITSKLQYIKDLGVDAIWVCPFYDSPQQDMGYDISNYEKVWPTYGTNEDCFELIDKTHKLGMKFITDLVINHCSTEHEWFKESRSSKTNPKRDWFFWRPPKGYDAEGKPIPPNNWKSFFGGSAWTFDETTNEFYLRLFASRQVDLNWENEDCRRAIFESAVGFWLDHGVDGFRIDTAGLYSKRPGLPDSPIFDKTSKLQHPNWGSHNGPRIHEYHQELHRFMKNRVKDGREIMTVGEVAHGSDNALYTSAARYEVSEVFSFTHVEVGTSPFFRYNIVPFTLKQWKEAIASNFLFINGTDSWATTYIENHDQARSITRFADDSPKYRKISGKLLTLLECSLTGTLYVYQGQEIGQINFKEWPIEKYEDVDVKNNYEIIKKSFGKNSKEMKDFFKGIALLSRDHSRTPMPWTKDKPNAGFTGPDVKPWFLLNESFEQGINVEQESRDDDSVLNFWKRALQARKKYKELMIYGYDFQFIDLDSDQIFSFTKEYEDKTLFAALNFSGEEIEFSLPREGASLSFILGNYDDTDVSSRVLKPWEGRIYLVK
Beta-glucosidase A, sequence (P10482 whole entry): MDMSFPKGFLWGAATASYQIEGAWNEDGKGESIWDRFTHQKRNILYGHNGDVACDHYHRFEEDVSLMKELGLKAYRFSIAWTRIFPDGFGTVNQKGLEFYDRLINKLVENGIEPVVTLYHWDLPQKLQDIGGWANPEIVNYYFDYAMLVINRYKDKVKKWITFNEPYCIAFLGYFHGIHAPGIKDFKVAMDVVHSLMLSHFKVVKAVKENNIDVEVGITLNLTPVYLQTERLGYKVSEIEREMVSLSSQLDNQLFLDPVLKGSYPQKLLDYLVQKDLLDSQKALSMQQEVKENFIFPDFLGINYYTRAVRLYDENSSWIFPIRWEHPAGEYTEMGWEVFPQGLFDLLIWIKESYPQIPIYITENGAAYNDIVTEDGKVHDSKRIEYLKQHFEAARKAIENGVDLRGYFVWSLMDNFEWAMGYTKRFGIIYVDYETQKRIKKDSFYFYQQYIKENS

Consider `C[C@@H]1CC[C@@H]2[C@H](O)[C@H](O)[C@@H](CO)N12` (relative stereo), for which the outcome (with Penicillium decumbens; in assay [1]; in [2]; in the assay on Oryza sativa; in assay [3]; in assay [4]) was inactive. Besides, the outcome in assay [5] was inactive.

For the compound `C[C@@H]1C[C@H](O)[C@@H]2[C@H](O)[C@H](O)[C@@H](CO)N21` (relative stereo) [HYACINTHACINE B5], the result (with Penicillium decumbens; in [1]; in assay [2]; with Oryza sativa; in assay [3]; in assay [4]) was inactive. Moreover, the outcome in [5] was inactive. Further, the IC50 – broadly, the point on the concentration scale where inhibition reaches its midpoint – in [6] is 110 µM.

For the compound `CC(O)[C@H]1N[C@H](CO)[C@@H](O)[C@@H]1O` (single isomer, unassigned), the inhibition (in the assay on Penicillium decumbens; in assay [7]; in [2]) was < 50% throughout. Moreover, the IC50 at Beta-mannosidase was 35 µM; in assay [8] it was 9.2 µM; at Alpha-glucosidase MAL12, 85 µM; at Beta-galactosidase, 3.4 µM; on Beta-glucosidase A, 6.7 µM.

With `C[C@@H]1CC[C@@H]2[C@@H](O)[C@@H](O)[C@@H](CO)N12` (relative stereo) [HYACINTHACINE A5], the outcome (in the assay with Penicillium decumbens; in [1]; in assay [2]; in the assay on Oryza sativa; in [3]; in assay [4]) was inactive. The outcome in assay [5] was inactive. In [6], the IC50 is 110 µM.

Turning to `OCC(O)[C@H]1N[C@H](CO)[C@@H](O)[C@@H]1O` (single isomer, unassigned), the inhibition (in the assay on Penicillium decumbens; in [7]; in assay [2]) was < 50% each time. Besides, the IC50 came out at 53 µM at Beta-mannosidase; 95 µM in assay [8]; 220 µM on Alpha-glucosidase MAL12; 4.4 µM at Beta-galactosidase; 3.2 µM on Beta-glucosidase A.

As for `OC[C@H]1NC[C@@H](O)[C@H](O)[C@@H]1O`, the half-maximal inhibitory concentration (IC50) in [9] is 1.8 µM. For the same compound, the inhibition (in [7]; in assay [2]; in [10]; with Oryza sativa; in assay [11]; in assay [5]) was < 50% each time.

For the compound `OC[C@H]1NC[C@H](O)[C@@H](O)[C@@H]1O` [DUVOGLUSTAT], the results for the half-maximal inhibitory concentration (IC50) in assay [9] and in assay [8] were 850 µM and 0.05 µM, respectively. The inhibition in assay [2], in assay [11] and in assay [3] was < 50% each time.

In the case of `C[C@@H]1C[C@H](O)[C@@H]2[C@H](O)[C@@H](O)[C@@H](CO)N21` (relative stereo), the result (with Penicillium decumbens; in assay [1]; in assay [2]; in the assay with Oryza sativa; in assay [3]; in assay [4]) was inactive. Moreover, the result in assay [5] was inactive.

On to `C[C@H]1CC[C@@H]2[C@H](O)[C@H](O)[C@@H](CO)N21` (relative stereo), for which the outcome (in the assay on Penicillium decumbens; in [1]; in assay [2]; in the assay with Oryza sativa; in assay [3]; in [4]) was inactive. In addition, the outcome in assay [5] was inactive.

Take `C[C@H]1CC[C@@H]2[C@H](O)[C@H](O)[C@H](CO)N21` (relative stereo): the outcome (in the assay with Penicillium decumbens; in [1]; in [2]; with Oryza sativa; in [11]; in [3]) was inactive. Besides, the outcome in assay [4] and in assay [5] was inactive.
